ChEMBL document CHEMBL3525950, “Autoinhibition of CYP3A4 leads to important role of CYP2C8 in imatinib metabolism: variability in CYP2C8 activity may alter plasma concentrations and response” (Drug Metab Dispos, 2013)

Tests used:
Cytochrome P450 1A2 [1] = biological target: T1, Cytochrome P450 1A2 (Homo sapiens, UniProt P05177); assay: Activity of human recombinant CYP1A2 in supersomes assessed as intrinsic clearance for enzyme-mediated drug metabolism by LC/MS analysis
T1 sequence (P05177 whole entry): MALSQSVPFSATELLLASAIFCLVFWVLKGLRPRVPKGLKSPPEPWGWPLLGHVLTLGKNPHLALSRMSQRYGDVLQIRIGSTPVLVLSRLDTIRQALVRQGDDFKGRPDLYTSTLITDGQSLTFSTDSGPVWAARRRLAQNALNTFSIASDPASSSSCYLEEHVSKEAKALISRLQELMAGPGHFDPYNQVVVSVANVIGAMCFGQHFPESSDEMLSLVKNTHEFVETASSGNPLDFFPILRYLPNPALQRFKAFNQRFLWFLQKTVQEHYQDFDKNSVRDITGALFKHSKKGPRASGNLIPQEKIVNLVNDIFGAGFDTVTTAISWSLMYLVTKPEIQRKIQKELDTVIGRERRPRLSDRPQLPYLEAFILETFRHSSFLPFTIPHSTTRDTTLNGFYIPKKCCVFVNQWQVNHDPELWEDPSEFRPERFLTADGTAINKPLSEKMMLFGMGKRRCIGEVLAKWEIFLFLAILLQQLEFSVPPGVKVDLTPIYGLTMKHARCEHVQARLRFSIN

CYP2C8 = assay: Fraction unbound in human liver microsomes containing CYP2C8 after 60 mins; type: ADME
CYP1A2 = assay: Fraction unbound in human liver microsomes containing CYP1A2 after 60 mins; type: ADME
Cytochrome P450 3A5 [2] = biological target: T2, Cytochrome P450 3A5 (Homo sapiens, UniProt P20815); assay: Activity of human recombinant CYP3A5 in supersomes assessed as enzyme-mediated drug metabolism at 0.05 to 0.1 uM after 30 mins by LC/MS analysis; type: ADME; conditions: 0.5 h
T2 sequence (P20815 whole entry): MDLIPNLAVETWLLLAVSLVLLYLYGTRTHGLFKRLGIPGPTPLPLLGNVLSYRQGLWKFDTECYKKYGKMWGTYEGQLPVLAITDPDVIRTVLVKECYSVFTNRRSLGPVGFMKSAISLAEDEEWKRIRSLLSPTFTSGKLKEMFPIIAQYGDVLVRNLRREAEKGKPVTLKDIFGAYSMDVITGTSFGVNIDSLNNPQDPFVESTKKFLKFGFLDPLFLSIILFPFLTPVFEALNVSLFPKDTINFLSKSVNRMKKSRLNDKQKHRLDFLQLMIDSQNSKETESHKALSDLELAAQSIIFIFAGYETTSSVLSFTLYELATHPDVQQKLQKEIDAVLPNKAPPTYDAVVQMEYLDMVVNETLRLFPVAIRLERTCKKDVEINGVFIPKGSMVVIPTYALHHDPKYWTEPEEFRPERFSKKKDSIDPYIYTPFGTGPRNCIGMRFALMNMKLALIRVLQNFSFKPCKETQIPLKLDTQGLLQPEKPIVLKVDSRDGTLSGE
Method in brief: (§1)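 Recombinant P450 (CYP1A2 50, CYP2C8 158, CYP2D6 72, CYP3A4 66, CYP3A5 50 pmol/ml; 0.5 mg/ml protein) incubated with 0.1 µM N-DMI, and also 0.05 µM with CYP2C8/3A4/3A5. Run in 0.1 M sodium phosphate pH 7.4 with 1 mM NADPH at 37°C, in triplicate. N-DMI depletion was followed by LC-MS/MS; k_dep was fitted over 0–30 min and CLint = k_dep/[P450].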

Cytochrome P450 3A4 [3] = biological target: T3, Cytochrome P450 3A4 (Homo sapiens, UniProt P08684); assay: Activity of human recombinant CYP3A4 in supersomes assessed as enzyme-mediated drug metabolism at 0.05 to 0.1 uM after 30 mins by LC/MS analysis; type: ADME; conditions: 0.5 h; method in brief: as §1
T3 sequence (P08684 whole entry): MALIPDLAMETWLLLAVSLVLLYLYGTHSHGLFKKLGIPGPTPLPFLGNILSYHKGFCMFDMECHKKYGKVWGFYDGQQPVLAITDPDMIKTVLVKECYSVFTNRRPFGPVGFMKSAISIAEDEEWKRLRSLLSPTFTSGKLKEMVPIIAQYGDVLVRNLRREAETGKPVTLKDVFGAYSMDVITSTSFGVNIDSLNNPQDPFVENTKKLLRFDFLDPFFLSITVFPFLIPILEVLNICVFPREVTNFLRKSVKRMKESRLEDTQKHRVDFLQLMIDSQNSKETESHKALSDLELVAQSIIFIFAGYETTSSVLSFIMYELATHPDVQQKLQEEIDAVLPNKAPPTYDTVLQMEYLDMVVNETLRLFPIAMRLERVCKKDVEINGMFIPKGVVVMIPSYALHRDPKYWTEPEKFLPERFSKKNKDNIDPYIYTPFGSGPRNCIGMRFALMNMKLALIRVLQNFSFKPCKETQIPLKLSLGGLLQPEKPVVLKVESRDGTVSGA

CYP3A4 = assay: Fraction unbound in human liver microsomes containing CYP3A4 after 60 mins; type: ADME
Cytochrome P450 2C8 [4] = biological target: T4, Cytochrome P450 2C8 (Homo sapiens, UniProt P10632); assay: Activity of human recombinant CYP2C8 in supersomes assessed as intrinsic clearance for enzyme-mediated drug metabolism by LC/MS analysis; type: ADME
T4 sequence (P10632 whole entry): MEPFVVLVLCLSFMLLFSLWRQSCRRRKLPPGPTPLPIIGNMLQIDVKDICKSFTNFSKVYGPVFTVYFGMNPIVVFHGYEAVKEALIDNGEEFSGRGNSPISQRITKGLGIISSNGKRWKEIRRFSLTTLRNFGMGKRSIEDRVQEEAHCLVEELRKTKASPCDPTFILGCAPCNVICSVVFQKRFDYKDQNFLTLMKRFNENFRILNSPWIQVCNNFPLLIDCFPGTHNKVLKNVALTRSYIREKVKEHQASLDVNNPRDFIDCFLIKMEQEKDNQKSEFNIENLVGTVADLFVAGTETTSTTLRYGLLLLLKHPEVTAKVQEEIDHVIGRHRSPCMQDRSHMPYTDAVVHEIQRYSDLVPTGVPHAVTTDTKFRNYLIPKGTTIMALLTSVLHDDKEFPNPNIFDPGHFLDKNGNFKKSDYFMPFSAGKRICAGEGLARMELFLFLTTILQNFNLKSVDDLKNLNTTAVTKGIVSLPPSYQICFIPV
Method in brief: (§2)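 N-DMI formation kinetics: imatinib 0.10–320 µM with CYP2C8 (33 pmol/ml, 4 min), CYP3A4 (13 pmol/ml, 3 min) or CYP3A5 (10 pmol/ml, 30 min), 0.1 mg/ml protein. Run in phosphate pH 7.4 with 1 mM NADPH at 37°C, in triplicate, read by LC-MS/MS. Fits used substrate-inhibition (CYP2C8, CYP3A4) or Michaelis–Menten (CYP3A5) models; CLint = Vmax/Km.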

Cytochrome P450 3A4 [5] = biological target: T3, Cytochrome P450 3A4; assay: Activity of human recombinant CYP3A4 in supersomes assessed as intrinsic clearance for enzyme-mediated drug metabolism by LC/MS analysis; type: ADME; method in brief: as §2
Cytochrome P450 1A2 [6] = biological target: T1, Cytochrome P450 1A2; assay: Activity of human recombinant CYP1A2 in supersomes assessed as enzyme-mediated drug metabolism at 0.05 to 0.1 uM after 30 mins by LC/MS analysis; type: ADME; conditions: 0.5 h; method in brief: as §1
Cytochrome P450 2D6 [7] = biological target: T5, Cytochrome P450 2D6 (Homo sapiens, UniProt P10635); assay: Activity of human recombinant CYP2D6 in supersomes assessed as enzyme-mediated drug metabolism at 0.05 to 0.1 uM after 30 mins by LC/MS analysis; type: ADME; conditions: 0.5 h; method in brief: as §1
T5 sequence (P10635 whole entry): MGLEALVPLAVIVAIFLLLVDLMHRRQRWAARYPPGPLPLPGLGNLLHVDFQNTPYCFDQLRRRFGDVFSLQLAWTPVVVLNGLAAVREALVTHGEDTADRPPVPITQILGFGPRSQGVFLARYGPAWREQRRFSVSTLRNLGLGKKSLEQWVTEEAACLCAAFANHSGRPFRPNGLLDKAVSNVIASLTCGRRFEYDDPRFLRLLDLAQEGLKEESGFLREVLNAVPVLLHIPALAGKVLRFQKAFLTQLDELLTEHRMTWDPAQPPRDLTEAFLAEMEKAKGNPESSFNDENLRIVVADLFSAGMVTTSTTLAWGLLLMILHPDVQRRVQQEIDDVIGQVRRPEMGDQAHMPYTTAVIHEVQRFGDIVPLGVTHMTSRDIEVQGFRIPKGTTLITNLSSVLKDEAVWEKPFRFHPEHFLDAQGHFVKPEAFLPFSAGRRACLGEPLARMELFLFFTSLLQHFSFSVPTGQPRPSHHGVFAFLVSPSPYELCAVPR

Cytochrome P450 2D6 [8] = biological target: T5, Cytochrome P450 2D6; assay: Activity of human recombinant CYP2D6 in supersomes assessed as intrinsic clearance for enzyme-mediated drug metabolism by LC/MS analysis
CYP2D6 = assay: Fraction unbound in human liver microsomes containing CYP2D6 after 60 mins; type: ADME
Cytochrome P450 3A5 [9] = biological target: T2, Cytochrome P450 3A5; assay: Activity of human recombinant CYP3A5 in supersomes assessed as intrinsic clearance for enzyme-mediated drug metabolism by LC/MS analysis; type: ADME; method in brief: as §2
CYP3A5 = assay: Fraction unbound in human liver microsomes containing CYP3A5 after 60 mins; type: ADME
Cytochrome P450 2C8 [10] = biological target: T4, Cytochrome P450 2C8; assay: Activity of human recombinant CYP2C8 in supersomes assessed as enzyme-mediated drug metabolism at 0.05 to 0.1 uM after 30 mins by LC/MS analysis; type: ADME; conditions: 0.5 h; method in brief: as §1
[11] = Oral bioavailability in chronic myeloid leukemia patient; type: ADME, organism-based; conditions: human, in vivo
[12] = Cmax in chronic myeloid leukemia patient at 400 mg, qd by multiple dose study; type: ADME, organism-based; design: dose 400 mg; conditions: human, in vivo

Compound	CL (Cytochrome P450 1A2 [1]) [µL/min]	fraction unbound at 1 h (CYP2C8)	fraction unbound at 1 h (CYP1A2)	Drug metabolism (Cytochrome P450 3A5 [2])	Drug metabolism (Cytochrome P450 3A4 [3])	fraction unbound at 1 h (CYP3A4)	CL (Cytochrome P450 2C8 [4]) [µL/min]	CL (Cytochrome P450 3A4 [5]) [µL/min]	Drug metabolism (Cytochrome P450 1A2 [6])	Drug metabolism (Cytochrome P450 2D6 [7])	CL (Cytochrome P450 2D6 [8]) [µL/min]	fraction unbound at 1 h (CYP2D6)	CL (Cytochrome P450 3A5 [9]) [µL/min]	fraction unbound at 1 h (CYP3A5)	Drug metabolism (Cytochrome P450 2C8 [10])	bioavailability [11] [%]	Cmax [12] [ng/mL]
CS(=O)(=O)O.Cc1ccc(NC(=O)c2ccc(CN3CCNCC3)cc2)cc1Nc1nccc(-c2cccnc2)n1	0.03	0.8	0.8	metabolite_not_detected	metabolite_detected	0.8	0.06	0.5	metabolite_not_detected	metabolite_not_detected	0.05	0.8	0.09	0.8	metabolite_detected	–	–
CS(=O)(=O)O.Cc1ccc(NC(=O)c2ccc(CN3CCN(C)CC3)cc2)cc1Nc1nccc(-c2cccnc2)n1 [IMATINIB MESYLATE]	–	–	–	–	–	–	–	–	–	–	–	–	–	–	–	> 97	2200
